From ChEMBL document CHEMBL4138178, “Green, unexpected synthesis of bis-coumarin derivatives as potent anti-bacterial and anti-inflammatory agents” (2018)
≈ marks a conversion by molar mass, not a printed value.

How the values were obtained:
Type in all cases: functional
Bacillus cereus = assay: Antibacterial activity against Bacillus cereus after 24 hrs by broth microdilution method
Enterococcus faecalis = assay: Antibacterial activity against Enterococcus faecalis MTCC 35550 after 24 hrs by broth microdilution method; details: MTCC 35550, 24 h
Outline: (§1)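 Broth tube dilution in BHI broth, run in triplicate. Strains sub-cultured at 35 °C for 48 h. Inoculum grown in BHI at 35 °C for 2–6 h and adjusted to 0.5 McFarland. Ten-tube serial dilution of compound, 200 µL diluted culture added to each tube. Media plus culture tube as control. Incubated 24 h at 37 °C; MIC read by turbidity.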

Erythrocyte = assay: Anti-inflammatory activity in human RBC membranes assessed as inhibition of heat-induced hemolysis at 100 ug/mL incubated for 20 mins at 54 degC by UV-VIS spectrometer analysis relative to control
Outline: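 Washed human RBCs as 40% (v/v) stock in isotonic 10 mM sodium phosphate buffer pH 7.4 with 0.9% NaCl. Compound 0.1 mg/mL in isotonic buffer with 30 µL erythrocyte suspension, duplicate sets. One pair heated at 54 °C for 20 min, other held at 0-5 °C. Spun 3 min at 1300 rpm, supernatant absorbance at 540 nm. % inhibition = 100 × [1 − (OD2−OD1)/(OD3−OD1)]; vehicle control.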

Escherichia coli = assay: Antibacterial activity against Escherichia coli MTCC 443 after 24 hrs by broth microdilution method; details: MTCC 443, 24 h; outline: as §1
Pseudomonas aeruginosa = assay: Antibacterial activity against Pseudomonas aeruginosa MTCC 25668 after 24 hrs by broth microdilution method; details: MTCC 25668, 24 h; outline: as §1
Prevotella intermedia = assay: Antibacterial activity against Prevotella intermedia after 24 hrs by broth microdilution method
Staphylococcus aureus = assay: Antibacterial activity against Staphylococcus aureus MTCC 12598 after 24 hrs by broth microdilution method; details: MTCC 12598, 24 h; outline: as §1

Compound	MIC (Bacillus cereus) [µg/mL]	MIC (Enterococcus faecalis) [µg/mL]	inhibition at 100 µg/mL (Erythrocyte) [%]	MIC (Escherichia coli) [µg/mL]	MIC (Pseudomonas aeruginosa) [µg/mL]	MIC (Prevotella intermedia) [µg/mL]	MIC (Staphylococcus aureus) [µg/mL]
COc1ccc2oc(=O)cc(C3CC(=O)Oc4c3c(=O)oc3ccccc43)c2c1 (centres undefined)	6.25 (≈ 16 µM)	6.25 (≈ 16 µM)	50.5	3.25 (≈ 8.33 µM)	6.25 (≈ 16 µM)	25 (≈ 64 µM)	6.25 (≈ 16 µM)
O=C(O)c1cn(C2CC2)c2cc(N3CCNCC3)c(F)cc2c1=O [CIPROFLOXACIN]	6.25 (≈ 18.9 µM)	6.25 (≈ 18.9 µM)	–	–	–	6.25 (≈ 18.9 µM)	–
CCOC(=O)C1=C(N)Oc2c(c(=O)oc3ccccc23)C1c1cc(=O)oc2c1ccc1ccccc12 (centres undefined)	6.25 (≈ 13 µM)	6.25 (≈ 13 µM)	61.2	1.56 (≈ 3.24 µM)	1.56 (≈ 3.24 µM)	6.25 (≈ 13 µM)	6.25 (≈ 13 µM)
Cc1ccc2c(C3C(C#N)=C(N)Oc4c3c(=O)oc3ccccc43)cc(=O)oc2c1 (centres undefined)	1.56 (≈ 3.92 µM)	6.25 (≈ 15.7 µM)	69.1	1.56 (≈ 3.92 µM)	1.56 (≈ 3.92 µM)	6.25 (≈ 15.7 µM)	1.56 (≈ 3.92 µM)
O=C(O)CC(c1c(O)c2ccccc2oc1=O)c1cc(=O)oc2ccc(Cl)cc12 (centres undefined)	25 (≈ 60.6 µM)	1.56 (≈ 3.78 µM)	61.2	1.56 (≈ 3.78 µM)	25 (≈ 60.6 µM)	3.25 (≈ 7.87 µM)	3.25 (≈ 7.87 µM)
N#CC1=C(N)Oc2c(c(=O)oc3ccccc23)C1c1cc(=O)oc2c1ccc1ccccc12 (centres undefined)	1.56 (≈ 3.59 µM)	1.56 (≈ 3.59 µM)	54.4	6.25 (≈ 14.4 µM)	25 (≈ 57.5 µM)	1.56 (≈ 3.59 µM)	3.25 (≈ 7.48 µM)
Cc1ccc2c(C(CC(=O)O)c3c(O)c4ccccc4oc3=O)cc(=O)oc2c1 (centres undefined)	6.25 (≈ 15.9 µM)	3.25 (≈ 8.28 µM)	76.4	3.25 (≈ 8.28 µM)	6.25 (≈ 15.9 µM)	25 (≈ 63.7 µM)	3.25 (≈ 8.28 µM)
CCOC(=O)C1=C(N)Oc2c(c(=O)oc3ccccc23)C1c1cc(=O)oc2ccc(OC)cc12 (centres undefined)	6.25 (≈ 13.5 µM)	6.25 (≈ 13.5 µM)	52.1	6.25 (≈ 13.5 µM)	25 (≈ 54.2 µM)	1.56 (≈ 3.38 µM)	6.25 (≈ 13.5 µM)
O=C(O)CC(c1c(O)c2ccccc2oc1=O)c1cc(=O)oc2c1ccc1ccccc12 (centres undefined)	6.25 (≈ 14.6 µM)	1.56 (≈ 3.64 µM)	59.1	3.25 (≈ 7.59 µM)	6.25 (≈ 14.6 µM)	25 (≈ 58.4 µM)	6.25 (≈ 14.6 µM)
COc1ccc2oc(=O)cc(C3C(C#N)=C(N)Oc4c3c(=O)oc3ccccc43)c2c1 (centres undefined)	6.25 (≈ 15.1 µM)	3.25 (≈ 7.84 µM)	15.3	1.56 (≈ 3.76 µM)	1.56 (≈ 3.76 µM)	6.25 (≈ 15.1 µM)	12.5 (≈ 30.2 µM)
Cc1ccc2c(C3CC(=O)Oc4c3c(=O)oc3ccccc43)cc(=O)oc2c1 (centres undefined)	6.25 (≈ 16.7 µM)	3.25 (≈ 8.68 µM)	36.8	1.56 (≈ 4.17 µM)	25 (≈ 66.8 µM)	3.25 (≈ 8.68 µM)	6.25 (≈ 16.7 µM)
COc1ccc2oc(=O)cc(C(CC(=O)O)c3c(O)c4ccccc4oc3=O)c2c1 (centres undefined)	6.25 (≈ 15.3 µM)	1.56 (≈ 3.82 µM)	23.3	1.56 (≈ 3.82 µM)	1.56 (≈ 3.82 µM)	6.25 (≈ 15.3 µM)	3.25 (≈ 7.96 µM)
CCOC(=O)C1=C(N)Oc2c(c(=O)oc3ccccc23)C1c1cc(=O)oc2ccc(C)cc12 (centres undefined)	6.25 (≈ 14 µM)	6.25 (≈ 14 µM)	42.3	1.56 (≈ 3.5 µM)	6.25 (≈ 14 µM)	6.25 (≈ 14 µM)	3.25 (≈ 7.3 µM)
N#CC1=C(N)Oc2c(c(=O)oc3ccccc23)C1c1cc(=O)oc2ccc(Cl)cc12 (centres undefined)	25 (≈ 59.7 µM)	3.25 (≈ 7.76 µM)	43.3	6.25 (≈ 14.9 µM)	6.25 (≈ 14.9 µM)	6.25 (≈ 14.9 µM)	25 (≈ 59.7 µM)
Cc1ccc2oc(=O)cc(C3CC(=O)Oc4c3c(=O)oc3ccccc43)c2c1 (centres undefined)	50 (≈ 134 µM)	6.25 (≈ 16.7 µM)	31.4	1.56 (≈ 4.17 µM)	25 (≈ 66.8 µM)	3.25 (≈ 8.68 µM)	12.5 (≈ 33.4 µM)
Cc1ccc2oc(=O)cc(C(CC(=O)O)c3c(O)c4ccccc4oc3=O)c2c1 (centres undefined)	25 (≈ 63.7 µM)	1.56 (≈ 3.98 µM)	14.1	3.25 (≈ 8.28 µM)	25 (≈ 63.7 µM)	6.25 (≈ 15.9 µM)	1.56 (≈ 3.98 µM)
CCOC(=O)C1=C(N)Oc2c(c(=O)oc3ccccc23)C1c1cc(=O)oc2ccc(Cl)cc12 (centres undefined)	25 (≈ 53.7 µM)	1.56 (≈ 3.35 µM)	62.2	6.25 (≈ 13.4 µM)	1.56 (≈ 3.35 µM)	1.56 (≈ 3.35 µM)	12.5 (≈ 26.8 µM)
CCOC(=O)C1=C(N)Oc2c(c(=O)oc3ccccc23)C1c1cc(=O)oc2cc(C)ccc12 (centres undefined)	25 (≈ 56.1 µM)	6.25 (≈ 14 µM)	69.4	6.25 (≈ 14 µM)	6.25 (≈ 14 µM)	6.25 (≈ 14 µM)	12.5 (≈ 28.1 µM)
O=C1CC(c2cc(=O)oc3ccc(Cl)cc23)c2c(c3ccccc3oc2=O)O1 (centres undefined)	25 (≈ 63.3 µM)	3.25 (≈ 8.23 µM)	70.7	6.25 (≈ 15.8 µM)	25 (≈ 63.3 µM)	6.25 (≈ 15.8 µM)	6.25 (≈ 15.8 µM)
CC(=O)Oc1ccccc1C(=O)O [ASPIRIN]	–	–	36.2	–	–	–	–
Cc1ccc2oc(=O)cc(C3C(C#N)=C(N)Oc4c3c(=O)oc3ccccc43)c2c1 (centres undefined)	6.25 (≈ 15.7 µM)	1.56 (≈ 3.92 µM)	11.2	6.25 (≈ 15.7 µM)	25 (≈ 62.8 µM)	6.25 (≈ 15.7 µM)	6.25 (≈ 15.7 µM)
O=C1CC(c2cc(=O)oc3c2ccc2ccccc23)c2c(c3ccccc3oc2=O)O1 (centres undefined)	25 (≈ 60.9 µM)	6.25 (≈ 15.2 µM)	37.6	6.25 (≈ 15.2 µM)	1.56 (≈ 3.8 µM)	25 (≈ 60.9 µM)	25 (≈ 60.9 µM)
